# Experimental data as given in PubChem BioAssay.
# A number with no mark means an inactive call. Inconclusive results are not listed. Active and inactive are the calls of the source.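 How the source made its calls, unless noted: active means cell viability at or below a set limit in both duplicate runs, the limit being the all-compound median minus 4 SD (cut at about 23% in these data, passing the limit was not always enough); inconclusive means no clear call, values can overlap the other calls; inactive means the rest.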
# Legend:
# [1] = S. cerevisiae growth inhibition in permissive medium (OD615), pilot counter-assay for S. cerevisiae lifespan shortening project, permissive growth control (AID 705;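 active means growth inhibition above 25% in both replicates, a cutoff set 3 SD above the mean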); conditions: OD615, 24 h, at 10 µM, active compounds read high
# Method in brief: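 Timing: 24 h exposure, 30 °C / Material: Saccharomyces cerevisiae strain carrying genetically modified DeaD replicative-lifespan system / Signal: OD at 615 nm / Compound: 10 µM single dose, 0.25% DMSO / Medium: SC raffinose/galactose permissive medium / Evaluation: reduction in yeast growth (OD615)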
# [2] = S. cerevisiae growth inhibition in restrictive medium, OD615, pilot screen, restrictive growth control, yeast lifespan reduction project (AID 706;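 active means growth inhibition above a set limit, 3 SD over mean compound inhibition, in both replicates, cut at about 43% in these data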;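 further: modified DeaD lifespan yeast strain shifted to restrictive glucose medium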); conditions: OD615, 48 h, at 10 µM, active compounds read high
# Method in brief: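 System: Engineered S. cerevisiae DeaD strain | Detection: OD615 | Buffer or medium: CSMM-D glucose medium | Doses: 10 µM compound, 0.25% DMSO | Timing: 4 h pre-growth plus 48 h compound exposure, 30 °C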
# [3] = doxorubicin toxicity protection in MRP-1 cells – H69AR cells, CellTiter-Glo, duplicate, MRP-1 activator project, pilot screen (AID 807;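 active means viability increase at or above a cutoff of the median across tested compounds plus 3 SD, cut at about 8.5% in these data, passing the limit was not always enough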;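 further: compound pretreatment 18-22 h then 72 h combined with doxorubicin; 0% = doxorubicin alone and 100% = vehicle without doxorubicin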); conditions: H69AR viability with doxorubicin, CellTiter-Glo luminescence; at 10 µM; active compounds read high
# [4] = viability of HCT116 without oncogenic beta-catenin – human colon tumor cells, pilot screen (AID 823); conditions: HCT116 beta-catenin knockout viability, CellTiter-Glo, 60 h; at 10 µM; active compounds read low;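 further: 0% = wells killed by 20 µM Hyamine and 100% = untreated DMSO cell wells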
# [5] = viability of PTEN-null HCT116 cells – cell-based, HCT116 clonal line, CellTiter-Glo, pilot screen (AID 824;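 active means viability at or below 27.92% in each of two runs, the all-compound median minus 4 SD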;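 further: 0% = 20 µM Hyamine control and 100% = vehicle cell control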); conditions: HCT116 PTEN-deleted viability, 60 h, at 10 µM, active compounds read low
# [6] = RAM pathway blockade in budding yeast – dse1pr::URA3 reporter, 5-FOA selection, pilot screen (AID 869;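 active means inhibition over a set limit, the all-compound mean plus 3 SD, in both replicate runs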;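 further: 0% = DMSO wells with no growth and 100% = 10 µM 1-NA-PP1 with full growth; RAM network block rescues cells from 5-FOA so hits raise OD615 growth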); conditions: S. cerevisiae dse1pr::URA3 5-FOA growth, OD615, 2 d; at 10 µM; active compounds read high; strain carries analog-sensitive mutant Cbk1 kinase
# [7] = RAM signaling pathway blockade in yeast – S. cerevisiae, Pdr1DBD-CYC8 efflux-inhibited sensitized strain, primary screen (AID 1298;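 active means RAM network inhibition above 8.4% in each of two replicates, 3 SD over the compound average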;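 further: 0% = DMSO untreated cells without growth and 100% = 10 µM 1-NA-PP1 full growth; higher means more yeast growth rescued from 5-FOA killing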); conditions: S. cerevisiae cbk1-as DSE1-URA3 strain, 5-FOA growth OD615, 2 d; at 50 µM; active compounds read high
Compound,growth inhibition [1] [%],growth inhibition [2] [%],viability increase [3] [%],viability [4],viability [5],inhibition [6] [%],RAM network inhibition [7] [%]
CCCC(=O)Nc1ccc(N2CCCCC2)cc1,-9.5,-9.51,-2.5,87.2%,94.4%,3.02,5.92
Cc1noc(C(=O)NCc2ccco2)c1Cl,-10.3,-34.1,-3.01,102%,101%,1.78,2.4
CC(C)Oc1ccc(C2CNC(=O)C2)cc1 (stereo not drawn),-1.04,0.15,-0.24,102%,103%,1.04,0.1
CSc1cc(/C=N/O)c(SC)s1,-6.62,1.13,-3.3,97.3%,95.9%,0.395,-1.95
Clc1cccc(CSc2nnc(-c3ccccn3)n2Cc2ccco2)c1,-8.18,21.1,-1.98,71.4%,75.3%,1.69,12.3
COc1ccc(S(=O)(=O)Nc2ccc3oc(C)c(C(=O)O)c3c2)cc1,3.11,-3.25,-2.36,95.5%,91.2%,1.54,3.39
COC(=O)c1ccc(C2c3c(oc4ccccc4c3=O)C(=O)N2CCCN2CCOCC2)cc1 (stereo not drawn),-2.57,-3.54,-4.63,87.6%,82.9%,0.54,0.48
O=C(O)CCCC(=O)Nc1ccccc1Br,9.25,10.5,-1.61,104%,94.8%,1.11,2.11
COc1ccc(C2C(C(=O)N3CCN(c4ccccc4)CC3)c3ccccc3C(=O)N2C)cc1 (stereo not drawn),-13.4,-17.6,-4.08,69.6%,74.9%,2.13,2.38
CC(=O)c1c(N2CCN(c3ccccc3)CC2)nc(=S)n(-c2ccccc2)c1C,3.6,15.2,-3.16,92.9%,99.9%,0.91,6.47
CCCN1Cc2cccc(C(=O)N3CCN(c4cc(Cl)ccc4C)CC3)c2C1=O,1.4,-10.8,-0.17,70.5%,66.7%,0.375,1.65
CCOC(=O)c1ccccc1NC(=O)CC1SC(=NC)N(C)C1=O (stereo not drawn),-10.3,-22.9,-2,102%,96.2%,2.04,4.34
CCCCn1c(CCCNC(=O)CC)nc2ccccc21,0.535,-5.98,-4.51,94.2%,85.8%,1.65,4.06
C=C(C)Cn1c(NCCC)nc2c1c(=O)n(C)c(=O)n2C,-9.8,-3.75,-0.51,98%,95.2%,2.74,1.36
COc1ccc(-c2nnc(SCC(=O)Nc3cc(F)ccc3C)o2)cc1,-4.83,4.39,1.69,101%,97.6%,2.44,0.58
CC1CCc2nn(CC(=O)NC3CCCC3)cc2C1 (stereo not drawn),0.6,10.9,-1.14,105%,92.9%,0.925,0.63
COc1cccc(C2CC(c3cccc(OC)c3)n3nc(N)nc3N2)c1 (stereo not drawn),-4.01,3.82,-2.05,95.2%,92.6%,0.07,2.5
CCOc1ccccc1NC(=O)CSc1nnc(-c2ccco2)n1Cc1ccco1,3.23,2.22,-2.48,95.7%,88.2%,-0.165,3.85
Cc1ccc(-c2ccc(CCC(=O)O)n2C(C)C)cc1,3.3,-1.55,-1.75,94.7%,101%,2.1,4.37
CCCC(=O)NCCCc1nc2ccccc2[nH]1,-8.81,-14.7,1.33,108%,100%,1.45,2.55
CC(C)NS(=O)(=O)c1ccc(CCC(=O)NCc2cccnc2)cc1,2.32,-6.38,-0.9,88%,92.5%,1.33,1.08
COC(=O)c1cc(-c2ccc(Br)cc2)on1,1.85,1.59,-2.76,102%,96.6%,0.09,1.79
Cc1ccc(-n2ncc3c(NCc4ccco4)ncnc32)c(C)c1,-3.74,-9.7,-4.75,97.3%,90.4%,-0.12,-0.57
Cc1ccc(S(=O)(=O)N(CC(=O)N2CCCC2)C2CCCCC2)cc1,-1.14,10.9,-1.79,99%,95%,0.685,2.21
O=C(CCN1C(=O)c2ccccc2C1=O)Nc1ccncc1,0.69,-3.13,3.4,98.5%,105%,1.6,1.47

Compound,growth inhibition [1] [%],growth inhibition [2] [%],viability increase [3] [%],viability [4],viability [5],inhibition [6] [%],RAM network inhibition [7] [%]
COc1cccc(C2CC(c3ccccc3OC)n3ncnc3N2)c1 (stereo not drawn),-4.81,8.07,-5.2,90.1%,71.2%,0.455,-0.26
COc1ccccc1-c1nc(-c2ccccn2)no1,-10.5,-2.21,-5.99,45.5%,39.7%,0.975,0.42
COC(=O)c1ccc(Nc2cc(C)nc3nc(C)nn23)cc1,-10.5,-4.57,-2.65,97.3%,94.6%,1.67,0.77
COc1ccccc1-c1cc(C(=O)N2CCCCC2)no1,-6.35,11.2,-0.55,103%,93.2%,2.1,4.18
CCN(CC)CCCNC(=O)c1cc2c(-c3ccc(Cl)cc3)nn(C)c2s1,0.63,17.3,-8.12,1.68% (active),1.82% (active),-0.18,-0.36
COc1ccc(OCCC(=O)OCC(=O)NCc2ccco2)cc1,-11,1.25,-1.75,92.2%,92.2%,1.01,4.11
Cc1cc(N2CCCc3ccccc32)n2ncnc2n1,-2.53,-1.67,-1.21,97.9%,105%,0.97,0.93
Cc1ccc2nc(NC(=O)c3ccc(Cl)s3)sc2c1,-17.2,-14.8,-6.45,64.5%,63%,1.35,2.06
CCC(=O)c1ccc(OCC(=O)Nc2nn3cnnc3s2)cc1,-2.54,8.22,1,104%,102%,1.27,6.32
C=CCn1c(C)c(C(C)=O)c(SC)nc1=S,-2.37,17.1,-1.99,101%,99.8%,0.34,5.32
O=C(c1cccs1)n1cc(C(=S)N2CCOCC2)c2ccccc21,-4.95,-0.915,-0.89,94.2%,88.1%,1.71,4.07
CC(C)Cc1ccc(C#N)c(SCC(N)=O)n1,-8.16,-9.82,-2.54,97.2%,92.1%,2.18,3.19
O=C(CCS(=O)(=O)c1cccc2nonc12)NCCc1ccccc1,-9.93,-23.2,-3.1,103%,99.1%,4.24,5.03
N#Cc1nc(COc2ccccc2F)oc1NCc1ccc(F)cc1,-5.23,6.15,-4.08,92.1%,90.7%,0.39,8.3
O=C(NCCN1CCc2ccccc2C1)Nc1ccc(F)cc1,-4.88,-2.83,-3.99,105%,100%,2.19,2.62
COc1ccc(C2C3=C(CC(c4ccco4)CC3=O)Nc3ccccc3N2C(C)=O)cc1 (stereo not drawn),-19,-16.4,-2.47,93.5%,102%,1.25,0.96
O=C(Cn1cc2c(n1)CCCC2)N1CCc2ccccc21,-7.55,9.02,-2.04,66%,77.4%,2.28,-1.03
CCN1CCN(Cc2ccc(NC(=O)Nc3ccc(OC)cc3)cc2)CC1,5.68,1.98,0.19,104%,108%,2.09,1.09
CCOC(=O)C1=C(SCC(=O)Nc2ccccc2)NC(=O)C(C#N)C12CCCCC2 (stereo not drawn),-8.66,-7.72,-2.95,85.1%,91.5%,1.71,2.44
C=C(C)CSc1nc2c(cc1C#N)CCC2,9.43,21.6,1.11,99.4%,99.1%,2.3,1.58
COc1ccc(-n2c(SCC(=O)Nc3nccs3)nc3c(c2=O)SC(C)C3)cc1 (stereo not drawn),-7.21,-3.74,-2.46,97.1%,93%,1.56,7.02
CCN1CCN(S(=O)(=O)c2ccc3[nH]c(=O)oc3c2)CC1,-9.66,-6.6,-0.48,104%,107%,1.5,4.74
CCN1CCN(c2cc(C)c3cc(NC(=O)c4cnccn4)ccc3n2)CC1,-11.2,1.29,-3.82,84.5%,89.5%,-0.02,-0.42
CCOC(=O)CSc1nc2c(c(=O)n1-c1ccc(OC)cc1)SCC2,-4.98,-0.425,0.37,99.5%,98.6%,1.04,7.6
